Article PMC7240809 (ACS Omega, 2020)

Columns and labels:
MC3R = settings: read-out: binding affinity to MC3R; cited from earlier work
[1] = biological target: melanocortin 1 receptor (MC1R); settings: read-out: binding affinity (Ki) to MC1R; cited from earlier work
MC5R = settings: read-out: binding affinity to MC5R; cited from earlier work
[2] = In vivo stability, radio-HPLC of mouse urine; design: species or system mice; settings: 1 h p.i., intravenous
In short: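 Mice under 2% isoflurane received approximately 4–6 MBq 68Ga-labeled test peptide intravenously and recovered freely. At 1 h p.i. they were euthanized by CO2, and urine was collected. Urine was analyzed for metabolites by reversed-phase C18 HPLC in 21% acetonitrile with 0.1% TFA to give percent intact peptide. Three or four independent experiments were run.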

B16–F10 melanoma = test: Biodistribution in C57BL/6J mice bearing B16–F10 melanoma; type: in vivo
In short: (§1)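 Male C57BL/6J mice (8–12 weeks) were inoculated subcutaneously on the right dorsal flank with 1 × 10^6 B16–F10 cells and used at 6–8 mm tumor diameter. They received 1–2 MBq 68Ga-labeled test peptide by tail vein under anesthesia, with or without co-injected 0.5 mg BMS 470539. At 1 or 2 h p.i., blood and organs were weighed and gamma-counted. Uptake is %ID/g (mean ± SD); blocked vs unblocked compared by two-way ANOVA with Holm–Sidak.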

[3] = as above; type: in vivo; settings: C57BL/6J, mouse, total radioactivity; for tissue uptake at 1 h / tissue uptake at 2 h: intravenous; for tissue to tissue ratio at 1 h / tissue to tissue ratio at 2 h: iv
In short: as §1

B16–F10 cells = test: Internalization assay; type: cell-based, Mus musculus; settings: 2 h, 37 °C
In short: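 B16–F10 mouse melanoma cells were grown in DMEM with 10% FBS and penicillin/streptomycin, then seeded overnight on poly-D-lysine plates. They were incubated with 68Ga-labeled test peptide at 37 °C with mild agitation for 30, 60, 90 or 120 min, then washed with PBS. Cells were trypsinized for the internalized fraction, and both fractions were gamma-counted in triplicate or quadruplicate.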

MC3R (Homo sapiens) = MC3R (Homo sapiens) (UniProt P41968); settings: cited from earlier work
MC4R (Homo sapiens) = MC4R (Homo sapiens) (UniProt P32245); settings: cited from earlier work
MC1R (Homo sapiens) = MC1R (Homo sapiens) (UniProt Q01726); settings: cited from earlier work
MC5R (Homo sapiens) = MC5R (Homo sapiens) (UniProt P33032); settings: cited from earlier work
MC4R = settings: read-out: binding affinity to MC4R; cited from earlier work

Chain of UniProt P41968 (P41968 whole entry): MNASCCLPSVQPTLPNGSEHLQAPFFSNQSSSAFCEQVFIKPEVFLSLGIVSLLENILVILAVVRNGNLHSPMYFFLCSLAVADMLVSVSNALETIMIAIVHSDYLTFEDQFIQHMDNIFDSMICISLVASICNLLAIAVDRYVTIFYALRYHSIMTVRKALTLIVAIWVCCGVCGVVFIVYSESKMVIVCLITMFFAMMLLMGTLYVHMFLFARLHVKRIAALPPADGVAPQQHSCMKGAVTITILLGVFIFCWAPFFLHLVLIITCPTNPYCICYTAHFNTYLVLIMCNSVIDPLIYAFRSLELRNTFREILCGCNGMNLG
Chain of UniProt P33032 (P33032 whole entry): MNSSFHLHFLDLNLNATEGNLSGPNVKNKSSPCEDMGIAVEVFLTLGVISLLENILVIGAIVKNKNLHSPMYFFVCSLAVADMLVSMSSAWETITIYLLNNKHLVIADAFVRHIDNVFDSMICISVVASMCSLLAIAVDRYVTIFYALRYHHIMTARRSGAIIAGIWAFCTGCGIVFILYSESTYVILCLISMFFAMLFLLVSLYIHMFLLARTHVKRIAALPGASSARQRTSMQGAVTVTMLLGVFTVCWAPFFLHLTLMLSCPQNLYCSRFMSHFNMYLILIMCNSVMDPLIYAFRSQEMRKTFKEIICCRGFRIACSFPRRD
Chain of UniProt P32245 (P32245 whole entry): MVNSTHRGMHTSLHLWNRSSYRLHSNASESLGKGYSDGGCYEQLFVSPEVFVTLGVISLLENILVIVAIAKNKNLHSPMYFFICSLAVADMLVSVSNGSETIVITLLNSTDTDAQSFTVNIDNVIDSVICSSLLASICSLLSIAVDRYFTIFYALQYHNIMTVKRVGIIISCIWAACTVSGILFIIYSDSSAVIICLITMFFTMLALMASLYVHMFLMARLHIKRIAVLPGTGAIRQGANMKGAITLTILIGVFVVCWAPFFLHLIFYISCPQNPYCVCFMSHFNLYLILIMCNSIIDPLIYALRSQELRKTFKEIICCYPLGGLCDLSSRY
Chain of UniProt Q01726 (Q01726 whole entry): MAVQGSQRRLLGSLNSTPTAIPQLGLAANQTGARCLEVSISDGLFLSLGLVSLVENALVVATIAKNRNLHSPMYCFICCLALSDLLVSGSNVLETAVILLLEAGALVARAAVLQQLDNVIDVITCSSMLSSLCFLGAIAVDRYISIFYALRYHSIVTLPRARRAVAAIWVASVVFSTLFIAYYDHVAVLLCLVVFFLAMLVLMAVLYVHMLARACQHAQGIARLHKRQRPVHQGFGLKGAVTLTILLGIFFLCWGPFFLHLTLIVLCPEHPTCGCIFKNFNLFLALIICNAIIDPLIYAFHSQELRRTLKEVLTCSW

Which Ki (MC3R) does the source give for “Ac-Nle^4-Cyclo[Asp^5-His^6-D-Phe^7-Arg^8-Trp^9-Lys^10]αMSH4-10-NH2 [MTII]” here?
The Ki was 0.0341 µM.

What about the Ki [1] of the same compound?
The Ki was 0.00069 µM.

What about the Ki (MC5R) of the same compound?
Its Ki is 0.0461 µM.

Which results are given for `CCCC[C@H](NC(=O)CN1CCC(NC(=O)CN2CCN(CC(=O)O)CCN(CC(=O)O)CCN(CC(=O)O)CC2)CC1)C(=O)N[C@H]1CC(=O)NCCCC[C@@H](C(N)=O)N(C)C(=O)[C@H](Cc2c[nH]c3ccccc23)N(C)C(=O)[C@H](CCCNC(=N)N)N(C)C(=O)[C@@H](Cc2ccccc2)NC(=O)[C@H](Cc2cnc[nH]2)N(C)C1=O` [[^68Ga]Ga-CCZ01099, metal not drawn]?
percentage of intact peptide [2]: ≥ 98%; tumor/blood uptake ratio (B16–F10 melanoma; 1 h p.i. blocked (n = 5), co-injection of 0.5 mg BMS 470539): 2.24 ± 0.40; tumor/blood uptake ratio (B16–F10 melanoma; 1 h p.i. unblocked (n = 5)): 9.94; tumor/bone uptake ratio (B16–F10 melanoma; 1 h p.i. unblocked (n = 5)): 23.3; tumor/muscle uptake ratio (B16–F10 melanoma; 1 h p.i. unblocked (n = 5)): 40.6; reduction of tumor uptake by blocking (B16–F10 melanoma; 1 h p.i., blocking with BMS 470539, p < 0.001): 91%; tumor/blood uptake ratio (B16–F10 melanoma; 2 h p.i. unblocked (n = 4)): 27.7; tumor/bone uptake ratio (B16–F10 melanoma; 2 h p.i. unblocked (n = 4)): 52.7; tumor/muscle uptake ratio (B16–F10 melanoma; 2 h p.i. unblocked (n = 4)): 125; tissue uptake at 1 h ([3]; B16F10 tumor): 6.33 ± 1.48 %ID/g; tissue uptake at 1 h ([3]; adrenal glands): 0.79 ± 0.72 %ID/g; tissue uptake at 1 h ([3]; blood): 0.65 ± 0.12 %ID/g; tissue uptake at 1 h ([3]; bone): 0.33 ± 0.18 %ID/g; tissue uptake at 1 h ([3]; heart): 0.24 ± 0.06 %ID/g; tissue uptake at 1 h ([3]; intestine, 0.5 mg): 0.17 ± 0.05 %ID/g; tissue uptake at 1 h ([3]; intestine): 0.34 ± 0.07 %ID/g; tissue uptake at 1 h ([3]; kidneys): 5.59 ± 0.88 %ID/g; tissue uptake at 1 h ([3]; liver): 0.53 ± 0.07 %ID/g; tissue uptake at 1 h ([3]; lungs): 0.69 ± 0.11 %ID/g; tissue uptake at 1 h ([3]; muscle): 0.16 ± 0.05 %ID/g; tissue uptake at 1 h ([3]; stomach): 0.22 ± 0.11 %ID/g; tissue uptake at 1 h ([3]; thyroid): 0.3 ± 0.08 %ID/g; tissue to tissue ratio at 1 h ([3]; tumor and blood): 9.94 ± 2.93; tissue to tissue ratio at 1 h ([3]; tumor and bone): 23.3 ± 12.1; tissue to tissue ratio at 2 h ([3]; tumor and bone): 52.7 ± 13.4; tissue to tissue ratio at 1 h ([3]; tumor and kidneys): 1.13 ± 0.22; tissue to tissue ratio at 1 h ([3]; tumor and liver): 11.9 ± 2.26; tissue to tissue ratio at 2 h ([3]; tumor and liver): 11.8 ± 2.72; tissue to tissue ratio at 1 h ([3]; tumor and muscle): 40.6 ± 11.9; tissue uptake at 2 h ([3]; male, seminal glands): 0.04 ± 0.01 %ID/g; tissue uptake at 1 h ([3]; male, testes): 0.2 ± 0.06 %ID/g; tissue uptake at 2 h ([3]; male, testes): 0.07 ± 0.01 %ID/g; radioactivity internalized (B16–F10 cells): 48%

With αMSH (from UniProt P01189) as the compound, how does the Ki (MC3R (Homo sapiens)) read?
Its Ki is 0.0315 µM.

And the Ki (MC4R (Homo sapiens))?
Its Ki is 0.9 µM.

What about the Ki (MC1R (Homo sapiens)) of the same compound?
Its Ki is 0.00023 µM.

What about the Ki (MC5R (Homo sapiens)) of the same compound?
Its Ki is 7.16 µM.

For “Alpha-melanocyte-stimulating hormone [αMSH]”, which Ki (MC4R) is on record?
Its Ki is 0.9 µM.
